Values after ≈ are worked out from the molar mass of the structure shown. Like-named read-outs stand apart in the source and are kept apart here.
How the values were obtained:
[1] = Histologic changes in the kidney and colon; assay type: in vivo, mouse; details: H&E, infected and treated mice
Outline: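 Tissue fixed in 4% paraformaldehyde for at least 24 h, dehydrated through graded ethanol, cleared in xylene, paraffin-embedded. Sections cut at 4 μm, dried at 60 °C, dewaxed and rehydrated. Stained with haematoxylin (3–5 min), differentiated and blued, counterstained with eosin (15 s), then dehydrated, cleared and mounted in neutral balsam. Imaged by light microscopy.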

CRAB QLH-2022-637 = assay: Bacterial resistance development, serial passage; assay type: cell-based, Acinetobacter baumannii; details: serial passage at 0.5-fold MIC
MRSA QLH-2022-718 = assay: Bacterial resistance development, serial passage; assay type: cell-based, Staphylococcus aureus; details: for MIC: Staphylococcus aureus, MRSA

| Compound | kidney tissue histology, in words [1] | fold increase in MIC after 20 passages (CRAB QLH-2022-637) [fold] | MIC (MRSA QLH-2022-718; read-out: MIC after 18 passages) [µg/mL] | MIC (MRSA QLH-2022-718; read-out: MIC at the first passage) [µg/mL] | fold increase in MIC after 18 passages (MRSA QLH-2022-718; serial passage at 0.5-fold MIC) [fold] |
| --- | --- | --- | --- | --- | --- |
| polymyxin B | A small amount of venous stasis | 32 | – | – | – |
| CN[C@H](CC(C)C)C(=O)N[C@H]1C(=O)N[C@@H](CC(N)=O)C(=O)N[C@H]2C(=O)N[C@H]3C(=O)N[C@H](C(=O)N[C@H](C(=O)O)c4cc(O)cc(O)c4-c4cc3ccc4O)[C@H](O)c3ccc(c(Cl)c3)Oc3cc2cc(c3O[C@@H]2O[C@H](CO)[C@@H](O)[C@H](O)[C@H]2O[C@H]2C[C@](C)(N)[C@H](O)[C@H](C)O2)Oc2ccc(cc2Cl)[C@H]1O [vancomycin] | histopathological changes: cytoplasmic rarefaction and pale staining | – | ≥ 64 | 0.5 (≈ 0.345 µM) | ≥ 128 |

— article PMC12578630 (Nature Microbiology, 2025)
